High-throughput results (PubChem)
NALP3 yeast inh: NALP3 inflammasome inhibitors in reconstituted yeast, primary screen, luminescence, uHTS | 0.39% of 330,000 active | Yeast reconstituted NLRP3/ASC/caspase-1, beta-gal luminescence, 24 h | AID 2825, 2010 | inhibition, % at 10 µM;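 active means inhibition of 50% or more; inactive means inhibition below 50%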;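 further: plate controls were induced DMSO wells for no effect and uninduced yeast grown without galactose for full effect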
Lmaj promast: Leishmania major promastigote growth inhibition, primary screen. 9% of 200,000 active. Leishmania major promastigotes, resazurin fluorescence viability. inhibition, % at 10 µM; in the data active means inhibition above about 50%;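 further: promastigotes grown with compound for 44 hours at 28 °C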
T cruzi repl: inhibitors of intracellular T. cruzi growth, primary screen, luminescence, NIH3T3 host cells. T. cruzi beta-gal in NIH3T3, 90 h. 1.4% of 300,000 active. inhibition, % (no concentration beside the values);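 active means mean inhibition across valid replicates above about 55%, limit read from the data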;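 further: signal also drops with host cell toxicity which is not excluded here; 0% = plate median of DMSO wells and 100% = zero luminescence signal; higher percent means less beta-gal luminescence so fewer parasites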
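Read-out: Parasite load inhibition, % | Test system: Mouse NIH/3T3 fibroblasts infected with β-gal-expressing T. cruzi Tulahuen C4 | Amount: 5,000 cells/well | Medium: DMEM, 2% fetal bovine serum | Signal: GalScreen β-gal luminescence, detergent lysis, 60 min | Timing: 3 h attach, ≥90 h co-culture | Also added: Tulahuen C4 trypomastigotes, 5000/well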
Calb FLC: C. albicans growth inhibition with fluconazole, primary screen, CaCi-2 strain, Alamar Blue fluorescence | C. albicans CaCi-2 + fluconazole, 48 h | growth inhibition, % (concentration not given with the values) | 0.57% of 300,000 active | AID 1979, 2009;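 active means growth inhibition above about 58% in most replicates, limit read from the data, passing the limit was not always enough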;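 further: all wells also contain fluconazole at 8 µg/ml as a sub-toxic cotreatment; 0% = median of DMSO wells and 100% = median of geldanamycin control wells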
PolyA inhibitor: polyadenylation inhibitors in yeast reporter cells, primary screen, luminescence, S. cerevisiae; S. cerevisiae SKY197-pL101 polyadenylation reporter, beta-gal luminescence; efflux-impaired pdr1/pdr3 knockout yeast; score 100 = 6 SD above DMSO; activity score, % at 12 µM; 0.02% of 300,000 active; AID 1875, 2009;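 active means lowest replicate activity score at least 50, where 100 means six control SD above control mean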;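 further: yeast exposed to compound for 9 h at 30 °C; higher score means more reporter readthrough which indicates perturbed polyadenylation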
NALP1 yeast inh: NALP1 inflammasome inhibitors in reconstituted yeast, colorimetric, S. cerevisiae, triplicate retest; S. cerevisiae NALP1/ASC/caspase-1 growth, X-gal OD620, 72 h; 0.61% of 280,000 active; inhibition, % at 10 µM; in the data active means inhibition mostly above about 24%, no sharp cut-off; inactive means mostly below about 32%
L major 1uM: Leishmania major promastigote growth inhibition, confirmation, 1 µM repeat of primary hits. shares compounds with Lmaj promast. L. major promastigote growth, resazurin fluorescence, 48 h. inhibition, % at 1 µM. 13% of 1,100 active. AID 1258, 2008;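 active means inhibition above about 50% in both repeat tests, limit read from the data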
* = called active by the depositor; u = inconclusive; x = no result shown. This excerpt belongs to a sample that is enriched for hits.

SMILES	NALP3 yeast inh	Lmaj promast	T cruzi repl	Calb FLC	PolyA inhibitor	NALP1 yeast inh	L major 1uM
Cc1ccc(C(CCN)c2ccco2)cc1 (stereo unspecified)	-1.5	97.7*	3.2	-6.8	24.5	-3.4	-8.7
O=C(CN(Cc1ccc(F)cc1)C(=O)CCC(=O)Nc1nccs1)NCc1ccccc1	7.3	x	2.0	9.1	-14.7	-13.1	x
CC1C(c2ccccc2)C(C#N)(C#N)C2(C#N)C(=O)NC1(N)C2C (stereo unspecified)	6.3	5.2	-17.9	9.4	-4.8	-12.6	x
O=C(C1CCCO1)N1CCN(S(=O)(=O)c2ccccc2)CC1 (stereo unspecified)	3.2	4.2	-9.6	-16.4	9.3	26.9	x
CCc1cc2c(nc1CC)CCN(CC/C(C)=N/OC[C@H]1O[C@H](c3ccccc3)C=C[C@@H]1Oc1ccc(OC)cc1)C2	11.3	67.4*	37.1	1.8	6.9	17.5	-4.1
c1ccc(C(c2ccccc2)c2nc(-c3cccnc3)no2)cc1	36.2	67.8*	40.6	-14.7	-19.3	0.3	-10.4
CC(C)N(CC#CCC(O)(c1ccccc1)C1CCCC1)CCO (stereo unspecified)	7.7	28.5	-2.3	-21.8	-10.3	17.0	x
COc1cc(C2CC(=O)Oc3c(C(CCN4CCN(c5ccccc5)CC4)c4ccc(N(C)C)cc4)c(OC)cc(OC)c32)cc(OC)c1OC (stereo unspecified)	15.7	x	20.1	-12.0	-7.6	4.0	x
CCOC(=O)[C@@H]1[C@H]2COc3cc(OC)ccc3[C@@H]2N2C(=O)N(c3ccc(F)cc3)C(=O)[C@@]12C	7.7	x	x	x	x	x	x
CCN(CC)c1ccc(NC(=O)CN2CCN(S(=O)(=O)c3cc(Cl)ccc3OC)CC2)cc1	26.5	54.2*	9.7	-9.8	-15.2	23.0	65.7*
O=C(Cn1nc(C(F)(F)F)c2c1CCCC2)NCc1ccco1	-0.6	10.4	-3.1	-1.3	13.5	4.4	x
Cc1ccc(N(CC(=O)NC2CCCC2)C(=O)c2nsc(Cl)c2Cl)cc1	5.8	x	8.7	-0.5	8.6	4.8	x
Cc1cccc(-n2c(SCc3cc(=O)n4ccsc4n3)nc3ccccc32)c1	1.5	92.0*	62.1*	113.7*	-2.8	-3.6	-13.5
C/C(=N\NC(=O)c1ccc(F)cc1)c1ccccn1	47.1	x	50.6	-10.4	-1.5	32.3	x
CCOC(=O)c1ccccc1NC(=O)Cc1sc(-c2cccnc2)nc1-c1ccc(C)cc1	6.3	96.9*	26.9	0.0	7.5	16.7	-3.8
CC(=O)Nc1cccc(C(=O)/C=C/c2cccs2)c1	x	93.1*	-3.9	-2.4	-2.2	25.6	-8.2
COc1ccc(CNCCC(c2ccc(OC(C)C)cc2)C(C)C)cc1OC (stereo unspecified)	15.8	98.2*	72.8*	-22.4	2.7	17.5	10.4
Cc1ccccc1C(=O)Oc1ccc(Sc2ccc(O)cc2)cc1	21.2	54.3*	3.0	0.5	17.2	12.6	1.4
Cc1[nH]c2ccc(C(=O)OCC(=O)Nc3cccc(S(N)(=O)=O)c3)cc2c1C	10.1	x	x	x	x	x	x
CCN(CC)CCN(Cc1cc2cc3c(cc2[nH]c1=O)OCO3)C(=S)NC	22.4	x	-2.6	-2.1	12.7	8.1	x
O=C(N/N=C\c1ccc(CN(Cc2ccc(Cl)cc2)S(=O)(=O)c2ccccc2)o1)C(=O)Nc1ccc(F)cc1	12.7	80.9*	-8.2	13.7	-10.7	18.8	42.7
Cc1cc(C)c(C)c(S(=O)(=O)NCc2ccc(C(=O)N3CCN(C)CC3)cc2)c1C	-6.8	x	13.4	1.0	5.3	3.1	x
Cc1ccc(C(=O)NC2CCN(S(=O)(=O)c3ccccc3)CC2)cc1	-7.1	-2.6	2.3	4.9	-5.6	0.9	x
CC(CCc1ccccc1)NC(=S)NC(=O)c1ccco1 (stereo unspecified)	29.5	6.5	-19.4	-11.9	0.4	18.2	x
C=CCN1CCN(c2ccncc2S(=O)(=O)N2CCCCC2)CC1	7.7	x	14.8	2.7	7.8	14.4	x
SMILES	NALP3 yeast inh	Lmaj promast	T cruzi repl	Calb FLC	PolyA inhibitor	NALP1 yeast inh	L major 1uM
C1=CN2CCC1C(c1ccccc1)C2 (stereo unspecified)	4.0	79.1*	-1.7	-0.7	6.2	14.8	-11.9
O=C(O)c1ccc2c(c1)S(=O)(=O)c1cc(Cl)ccc1C2=O	-3.2	x	x	x	x	x	x
CCn1cc[n+](C)c1P(c1ccccc1)c1ccccc1	-11.6	98.2*	23.3	-28.9	12.9	x	19.9
Brc1ccc(OCCCCN2CCCCC2)cc1	23.5	x	38.6	0.6	0.7	14.1	x
CCCCCn1c(=N)n(CC(O)COc2ccccc2OC)c2ccccc21 (stereo unspecified)	13.5	83.3*	25.8	1.0	6.4	9.4	6.5
O=C(NC(NC(=S)Nc1cccc(C(=O)O)c1)C(Cl)(Cl)Cl)OCc1ccccc1 (stereo unspecified)	8.2	-4.9	-16.7	2.4	4.6	15.7	x
Fc1ccc(Sc2ccccc2CNC2=NCCN2)cc1	37.8	99.6*	62.8*	-9.0	-0.4	43.0	-9.0
CCCC(C)C(=O)Nc1ccc(F)c(Cl)c1 (stereo unspecified)	-27.2	23.4	3.9	-43.5	-14.9	6.8	x
COc1cc(CC(=O)OCn2nnc3ccccc3c2=O)cc(OC)c1OC	1.2	-13.5	-9.2	1.8	-2.7	-6.2	x
Cc1ccc(N2CN(Cc3cccnc3)CNC2=S)c(C)c1	1.8	85.7*	u	-4.7	21.2	14.6	45.9
CCOC(=O)C1CCCN(c2ccc(NC(=O)c3snc4c(=O)[nH]cnc34)cc2)C1 (stereo unspecified)	11.9	76.3*	19.7	8.4	-18.0	25.1	14.4
N#Cc1ccc(NC(=S)Nc2ccccc2)cc1	9.5	62.1*	-14.9	0.8	6.1	7.4	0.2
COc1cc(NC(=O)Cn2nnc(-c3ccncc3)n2)cc(OC)c1	0.8	90.0*	33.3	24.1	12.9	-7.1	-10.3
N=C(N)c1ccc(N)cc1	19.0	x	x	x	x	x	x
COCCNc1oc(-c2ccc(Cl)cc2)nc1C#N	25.8	-14.7	3.4	-2.6	4.3	6.0	x
CC(C)(C)c1cc(CSC(=S)NC2CCS(=O)(=O)C2)c(Br)c(C(C)(C)C)c1 (stereo unspecified)	32.9	95.2*	0.5	-1.9	-3.9	24.9	8.1
CN1c2cccc3cccc(c23)N(C)C1(C)C	18.3	98.9*	20.4	-11.9	-30.1	13.5	-16.2
FC(F)(F)c1nc2ccccc2n2c(-c3c(Cl)cccc3Cl)nnc12	15.9	57.2*	-9.8	21.6	3.6	-3.1	-4.6
CN(CC(=O)Nc1ccc(F)cc1)S(=O)(=O)c1ccc2c(c1)c(=O)n(C)c(=O)n2C	-6.0	x	3.6	-1.1	-10.9	18.1	x
CC(OC(=O)CCc1nc2ccccc2c(=O)[nH]1)C(=O)c1ccc(C(C)(C)C)cc1 (stereo unspecified)	-4.6	53.9*	-6.3	2.3	3.6	32.2	-0.6
